TRPC4 inh – inhibitors of mouse TRPC4 channel | HEK293 TRPC4beta/mu-opioid, DAMGO-evoked Fluo4 calcium flux; hits give low values | B-score at 10 µM | 0.39% of 300,000 active;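 active = B-score over 3 SD under the library average, no early fluorescence shift, positive overall ratio signal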
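material = TRPC4beta/mu-opioid receptor HEK293 cell line | probe or stimulus = sequential submaximal and maximal DAMGO stimulation | compound dosing = one concentration per compound | measured by = Fluo4 Ca2+ flux fluorescence | evaluation = integrated fluorescence ratio relative to baseline, converted to per-well B score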
TRPC4 act – activators of mouse TRPC4 channel; AID 2237; HEK293 TRPC4beta/mu-opioid, Fluo4 calcium fluorescence; hits give high values; B-score at 10 µM; 0.49% of 310,000 active; Q9QUQ5;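 active = B-score above 5 SD of library B-scores, and initial fluorescence ratio not above library mean plus 5 SD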;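 note: positive B-score marks a calcium rise read as TRPC4 activation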
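system = HEK293 cells stably co-expressing mouse TRPC4beta and mu-opioid receptor | schedule = Fluo4 dye loading 45 min at room temperature, 110 s recording | measure = B-scored integrated calcium fluorescence ratio | signal = Fluo4 calcium-sensitive dye fluorescence, kinetic, 1 Hz baseline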
TRPC4 PAM – allosteric potentiators of mouse TRPC4 channel; HEK293 TRPC4beta/mu-opioid, DAMGO EC20, Fluo-4 Ca2+ flux; hits give high values; B-score at 10 µM; 0.42% of 310,000 active; AID 2227; Q9QUQ5;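 active = B-score of calcium response area above 5 SD of library B-scores, with initial fluorescence ratio within 5 SD of library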;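 note: B-score of integrated fluorescence ratio over time as area under calcium response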
TRPC6 act – activators of mouse TRPC6 channel. Q61143. HEK293-TRPC6 membrane potential dye fluorescence; hits give high values. B-score at 10 µM. 0.13% of 310,000 active;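 active = B-score of the integrated fluorescence ratio above library mean plus 3 SD, and starting fluorescence ratio within library mean plus 5 SD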;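 note: higher score means more depolarization so channel activation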
Target sequence (Q61143 whole entry, looked up): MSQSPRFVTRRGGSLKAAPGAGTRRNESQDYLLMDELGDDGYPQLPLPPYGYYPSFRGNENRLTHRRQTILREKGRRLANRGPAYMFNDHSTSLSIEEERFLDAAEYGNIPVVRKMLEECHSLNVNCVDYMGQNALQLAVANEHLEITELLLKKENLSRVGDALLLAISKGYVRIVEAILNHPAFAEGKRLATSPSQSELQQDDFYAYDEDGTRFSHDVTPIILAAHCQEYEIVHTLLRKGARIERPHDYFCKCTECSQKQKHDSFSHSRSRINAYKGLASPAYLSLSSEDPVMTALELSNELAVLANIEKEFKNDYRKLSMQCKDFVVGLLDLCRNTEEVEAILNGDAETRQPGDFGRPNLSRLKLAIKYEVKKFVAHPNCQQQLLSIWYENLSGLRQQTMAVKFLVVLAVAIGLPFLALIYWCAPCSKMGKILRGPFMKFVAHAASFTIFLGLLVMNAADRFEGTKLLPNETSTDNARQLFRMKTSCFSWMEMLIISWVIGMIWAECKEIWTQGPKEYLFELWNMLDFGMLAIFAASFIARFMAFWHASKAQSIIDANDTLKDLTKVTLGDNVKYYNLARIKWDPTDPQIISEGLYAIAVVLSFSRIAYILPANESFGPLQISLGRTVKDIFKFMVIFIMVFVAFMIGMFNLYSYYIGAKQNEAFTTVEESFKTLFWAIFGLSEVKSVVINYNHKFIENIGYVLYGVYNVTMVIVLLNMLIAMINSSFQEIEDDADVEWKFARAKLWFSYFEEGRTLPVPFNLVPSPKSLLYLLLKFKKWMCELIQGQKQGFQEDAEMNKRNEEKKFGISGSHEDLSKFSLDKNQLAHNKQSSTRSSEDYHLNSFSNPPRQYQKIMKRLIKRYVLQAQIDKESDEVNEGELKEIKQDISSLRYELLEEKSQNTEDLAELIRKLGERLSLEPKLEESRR
TRPC6 inh – blocks the mouse TRPC6 cation channel; HEK293-TRPC6, membrane potential dye, ACh-evoked depolarization; hits give low values; B-score at 10 µM; 1.1% of 310,000 active;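 active = B-score under library mean minus 3 SD, initial fluorescence not abnormally high, positive integrated signal ratio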;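 note: B-score derived from integrated fluorescence ratio over the kinetic read; more negative B-score means stronger inhibition of depolarization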
TRPC4 sel inh 2 – second selectivity test of TRPC6 inhibitors: effect on mouse TRPC4 | shares compounds with TRPC6 inh | HEK293 TRPC4/MOR, membrane potential dye fluorescence; channel activated by saturating DAMGO dose | inhibition, % at 10 µM | 42% of 920 active;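 active = compounds whose fluorescence signal differed from control wells by over 3 SD, either direction, in both duplicate plates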
TRPC4 spec – mouse TRPC4 off-target activity of TRPC6 inhibitors. shares compounds with TRPC6 inh. HEK293 TRPC4/mu-opioid, membrane potential fluorescence. activity change, negative = inhibition, % at 10 µM. 61% of 920 active. AID 2777;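 active = rise or fall in signal beyond 3 SD of buffer-only wells in both replicate plates, either sign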;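 note: integrated kinetic ratio of fluorescence range over baseline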
HEK293 MPD ctr 2-1 – second counter-screen for TRPC6 inhibitors: parental HEK293 cells; 31% of 920 active; shares compounds with TRPC6 inh; AID 2779; parental HEK293 membrane potential dye fluorescence; maximal acetylcholine challenge after compound addition; signal change vs control, % at 10 µM;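 active = membrane potential signal moving either way by over 3 SD of the maximum-effect control, in both duplicate plates, meaning non-specific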
HEK293 MPD ctr-1 – checks TRPC6 inhibitor effects in parental HEK293 cells | parental HEK293 membrane potential dye fluorescence | AID 2780 | shares compounds with TRPC6 inh | membrane potential signal change, % at 10 µM | 60% of 920 active;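 active = membrane potential signal shifting up or down by more than 3 SD of buffer-only wells, on both duplicate plates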
HEK293 MPD ctr-2 – counter-screen for TRPC6 modulators: effect in parental HEK293 cells; 51% of 2,400 active; shares compounds with TRPC6 inh; membrane potential dye fluorescence; AID 488924; membrane potential signal change, % at 10 µM;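 active = membrane potential signal moves up or down beyond 5 SD from buffer-only wells, on both duplicate plates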
HEK293 MPD ctr 2-2 – second check of TRPC6 modulator effects in parental HEK293 cells; shares compounds with TRPC6 inh; membrane potential dye fluorescence; after compound, maximal acetylcholine stimulation; inhibition, % at 10 µM; 14% of 2,400 active;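 active = membrane potential signal drops by more than 5 SD from the mean control signal, in both duplicate plates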;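 note: plate controls were acetylcholine ECmax control wells for no effect and buffer only wells for full effect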
TRPC4 ctr mod – mouse TRPC4 off-target activity of TRPC6 modulators | shares compounds with TRPC6 inh | HEK293 TRPC4/mu-opioid, membrane potential fluorescence | AID 488927 | 69% of 2,400 active | percent change from control (negative = decrease, positive = increase), % at 10 µM;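 active = membrane potential signal moved up or down beyond 5 SD of buffer control wells, in both duplicate plates, actives on both sides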;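 note: plate controls were assay buffer wells for no effect and DAMGO maximal-effect wells for full effect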
TRPC4 ctr inh 2 – second check of whether TRPC6 modulators also affect mouse TRPC4; inhibition, % at 10 µM; 55% of 2,400 active; HEK293 TRPC4/mu-opioid, membrane potential dye fluorescence; stimulated with maximal-effect DAMGO; shares compounds with TRPC6 inh; AID 488928;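 active = drop in membrane potential signal beyond 5 SD of the control wells in both duplicate plates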;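 note: TRPC4 counter screen for TRPC6 hits run under conditions tuned for TRPC6 not TRPC4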
TRPC6 inh conf – mouse TRPC6 inhibitor confirmation; 43% of 3,300 active; inhibition, % at 10 µM; shares compounds with TRPC6 inh; HEK293-TRPC6, membrane potential dye, ACh-evoked depolarization;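 active = fluorescence ratio falls more than 5 SD below the full-stimulation control mean, in both duplicate runs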;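 note: integrated fluorescence ratio of peak minus minimum over baseline after agonist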
TRPC6 act confirm – mouse TRPC6 activator confirmation | AID 488961 | 11% of 2,800 active | shares compounds with TRPC6 inh | activation, % at 10 µM | HEK293-TRPC6 membrane potential dye fluorescence, FDSS;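 active = ratio signal rise beyond 5 SD above unstimulated control wells' mean, seen in both duplicate runs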;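 note: plate controls were buffer EC0 wells for no effect and acetylcholine ECmax response for full effect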
The depositor's hits bear a star; i = inactive; · = not tested or not shown. This is a sample that favours compounds with a hit; in the whole collection about 2.3% have one here.

SMILES	TRPC4 inh	TRPC4 act	TRPC4 PAM	TRPC6 act	TRPC6 inh	HEK293 MPD ctr-2	HEK293 MPD ctr 2-2	TRPC4 ctr mod	TRPC4 ctr inh 2	TRPC6 inh conf	TRPC6 act confirm	others
COc1ccc(-n2cc(CNC3CCC(O)CC3)c(-c3cccc(F)c3)n2)cc1 (stereo not given)	i	i	i	i	-8.3*	·	·	·	·	i	i	TRPC4 sel inh 2=i;TRPC4 spec=i;HEK293 MPD ctr 2-1=i;HEK293 MPD ctr-1=i
Cc1nnc(NC(=O)CSc2nnc3c(n2)[nH]c2ccc(Br)cc23)s1	i	i	i	i	i	·	·	·	·	·	·
Cc1cccn2cc(-c3ccc4c(c3)NC(=O)CO4)nc12	i	i	i	i	-5.9*	-84%*	i	-16%*	i	i	i
O=C1Nc2ccccc2/C1=N\N=C\C1=C(N2CCOCC2)C(=C\c2ccccc2)/CC1	i	i	i	i	-9.5*	·	·	·	·	90%*	i	TRPC4 sel inh 2=33%*;TRPC4 spec=-29%*;HEK293 MPD ctr 2-1=-22%*;HEK293 MPD ctr-1=-326%*
c1ccc(CNc2nc(-c3ccccn3)nc3ccccc23)cc1	i	i	i	i	-7*	-208%*	i	-40%*	62%*	40%*	i
Cc1ccc(S(=O)(=O)N2CCCN(C(=O)c3cc4ccccc4[nH]3)CC2)cc1	i	i	i	i	i	·	·	·	·	·	·
COc1ccc(CNC(=O)C/C(C)=N/NC(=O)COc2ccccc2)cc1	i	i	i	i	i	·	·	·	·	·	·
Cc1nnc(SCCn2c(N3CCN(C)CC3)nc3c2c(=O)n(C)c(=O)n3C)s1	i	i	i	i	-13*	-231%*	96%*	-35%*	59%*	72%*	i
CCN(CC)CCNC(=O)c1ccc(NC(=O)c2cc(S(=O)(=O)N3CCCCC3)ccc2C)cc1	i	i	i	i	-5.3*	i	65%*	10%*	i	60%*	i
O=C(Nc1ccc(Br)cc1)c1cccc(-n2cnnn2)c1	i	i	i	i	i	·	·	·	·	·	·
COC(=O)c1ccc(CN2CCC(Oc3cccc(C(=O)N4CCCC4)c3)CC2)cc1	i	i	i	i	i	·	·	·	·	·	·
O=S(=O)(c1ccc2ccccc2c1)N(CC1CO1)c1ccccc1 (stereo not given)	i	i	i	i	i	·	·	·	·	·	·
CCS(=O)(=O)N1Cc2ccccc2CC1C(=O)Nc1nnc(SCc2ccc(C#N)cc2)s1 (stereo not given)	i	i	i	23*	i	i	i	i	i	i	i
O=C(CNC(=O)c1ccc(Cl)cc1Cl)OCC(=O)N1CCCC1=O	i	i	i	i	i	·	·	·	·	·	·
CC(=O)C(Cc1cccc(F)c1)(Cc1cccc(F)c1)C(C)=O	i	i	i	i	-6*	114%*	i	34%*	i	i	·
O=S(=O)(N/N=C/c1ccc2c(c1)OCO2)c1ccc(Br)cc1	i	i	i	i	i	·	·	·	·	·	·
CCOC(=O)Cn1c(=O)c(F)cn(Cc2ccc(OC)c([N+](=O)[O-])c2)c1=O	i	i	i	i	i	·	·	·	·	·	·
Cc1oc(-c2ccc(Cl)cc2)nc1CN1CCC(C(=O)N2CCN(Cc3ccccc3)CC2)CC1	i	i	i	12*	i	226%*	i	40%*	68%*	i	129%*
Nc1nc(SCC(=O)N2CCCc3ccccc32)[nH]c(=O)c1-c1ccccc1	i	i	i	i	-6.5*	180%*	i	34%*	i	i	·
CCOc1ccc(CN(C)C(=O)c2ccc3ccccc3n2)cc1	i	i	i	i	-5.8*	i	i	i	i	i	i
COc1ccc(N2CCN(C(=O)c3ccc(F)cc3)CC2)c([N+](=O)[O-])c1	i	i	i	i	i	·	·	·	·	·	·
N=c1n(CC(=O)c2cccs2)c2ccccc2n1Cc1ccccc1	i	i	i	i	-9.7*	·	·	·	·	65%*	i	TRPC4 sel inh 2=33%*;TRPC4 spec=i;HEK293 MPD ctr 2-1=i;HEK293 MPD ctr-1=2.0%*
COC(=O)C1=C(C)N(Cc2ccccc2)C(=NCc2ccccc2)N[C@H]1c1cccc(F)c1	i	i	i	i	i	·	·	·	·	·	·
c1ccc2c(c1)nc(N1CCCCCC1)c1ccccc12	i	i	i	i	i	·	·	·	·	·	·
COC(=O)c1ccc(CN2CCC(Oc3ccc(C(=O)N4CCCCC4)cc3)CC2)cc1	i	i	i	i	-5.7*	140%*	i	15%*	i	46%*	·
CC(=O)N(CCC1(C(C)C)CCOC(C)(C)C1)C(C)c1cccs1 (stereo not given)	i	i	i	i	i	·	·	·	·	·	·
S=c1[nH]nc(CCc2ccccc2)n1Cc1ccccc1	i	i	i	i	i	·	·	·	·	·	·
CCOC(=O)c1cnc2c(cnn2C)c1NCCCN(C)C	i	i	i	i	i	·	·	·	·	·	·
COc1cc(C(=O)NCC(c2ccccc2)N(C)C)ccc1OCC(=O)N1CCOCC1 (stereo not given)	i	i	i	i	i	·	·	·	·	·	·
Cc1oc(-c2ccc(Cl)cc2)nc1CN1CCCC(C(=O)NCc2ccccn2)C1 (stereo not given)	i	i	i	16*	-5.8*	160%*	i	18%*	72%*	64%*	144%*

High-throughput results (PubChem BioAssay)
